Laboratory results: ChEMBL document CHEMBL4049387, “Combination of l-Carnitine with Lipophilic Linkage-Donating Gemcitabine Derivatives as Intestinal Novel Organic Cation Transporter 2-Targeting Oral Prodrugs” (J Med Chem, 2017)
Active and inactive are the calls of the source. The rule behind the calls is not given here.

How the values were obtained:
[1] = target: T1, Organic cation/carnitine transporter 2 (Homo sapiens, UniProt O76082); assay: Drug transport assessed as Vmax for OCTN2 transporter mediated drug uptake in human Caco2 cells after 10 mins by Eadie-Hofstee plot method; type: ADME, cell-based; conditions: caco-2, 10 min
T1 sequence (O76082 whole entry): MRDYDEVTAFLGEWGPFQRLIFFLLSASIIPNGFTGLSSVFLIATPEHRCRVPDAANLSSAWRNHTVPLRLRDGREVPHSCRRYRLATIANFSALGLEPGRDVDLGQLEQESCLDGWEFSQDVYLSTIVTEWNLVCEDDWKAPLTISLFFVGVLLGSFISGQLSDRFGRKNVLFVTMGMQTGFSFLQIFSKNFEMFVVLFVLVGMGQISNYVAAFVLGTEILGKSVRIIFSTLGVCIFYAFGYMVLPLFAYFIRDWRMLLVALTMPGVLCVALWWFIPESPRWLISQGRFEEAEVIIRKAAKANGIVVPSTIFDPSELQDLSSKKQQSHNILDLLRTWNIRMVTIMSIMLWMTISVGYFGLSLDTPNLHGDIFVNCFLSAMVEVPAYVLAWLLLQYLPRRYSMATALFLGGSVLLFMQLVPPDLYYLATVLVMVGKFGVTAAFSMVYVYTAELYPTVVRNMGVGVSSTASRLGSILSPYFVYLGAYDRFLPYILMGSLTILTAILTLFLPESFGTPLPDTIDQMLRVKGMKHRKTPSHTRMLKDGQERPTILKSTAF

[2] = target: T1, Organic cation/carnitine transporter 2; assay: Ratio of drug transport assessed as OCTN2 transporter mediated drug uptake in human Caco2 cells at 100 uM in absence of L-carnitine to drug transport assessed as OCTN2 transporter mediated drug uptake in human Caco2 cells at 100 uM in presence of L-carnitine; type: ADME, cell-based; conditions: caco-2, 100 µM
[3] = Terminal half-life in Wistar rat at 50 mg/kg, po administered as single dose by UPLC-MS/MS method; type: ADME, organism-based; conditions: in vivo, read-out: beta t1/2 (converted)
In short: (§1)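 Wistar rats, six per group, single oral dose equivalent to 50 mg/kg gemcitabine; separate group given gemcitabine iv at 7.5 mg/kg. Oral sampling at 5, 10, 15, 30 min and 1, 2, 4, 6, 8, 12, 24 h; iv at 15, 30 min and 2, 4, 8, 12, 24 h. Blood into THU-pretreated heparinized tubes, centrifuged 3000 × g 15 min, plasma at -80 °C. Prodrug and gemcitabine quantified by UPLC-MS/MS. F = AUCpo×Div/AUCiv/Dpo×100%.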

[4] = target: T1, Organic cation/carnitine transporter 2; assay: Ratio of drug transport assessed as OCTN2 transporter mediated cell permeability in human Caco2 cells at 25 uM in absence of L-carnitine to drug transport assessed as OCTN2 transporter mediated cell permeability in human Caco2 cells at 25 uM in presence of L-carnitine; type: ADME, cell-based; conditions: caco-2, 25 µM
In short: (§2)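 Caco-2 cells seeded at 1.0×10^5 cells/well on 0.4 µm polycarbonate inserts, cultured 21 days in MEM; monolayers with TEER over 250 Ω·cm² used. Compound at 25 µM final in HBSS, added apically, with or without 100 µM L-carnitine, 37 °C. Basolateral samples taken at 15, 30, 45, 60, 90, 120 min. Analysed by UPLC-MS/MS to give Papp. Triplicate runs.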

[5] = Tmax in Wistar rat at 50 mg/kg, po administered as single dose by UPLC-MS/MS method; type: ADME, organism-based; conditions: in vivo; in short: as §1
Rattus norvegicus [6] = assay: AUC (0 to 24 hrs) in Wistar rat at 50 mg/kg, po administered as single dose by UPLC-MS/MS method; type: ADME, organism-based; design: dose 50 mg/kg, time < 24 hr, route oral; conditions: in vivo; in short: as §1
BXPC-3 [7] = assay: Cytotoxicity against human BxPC3 cells assessed as decrease in cell viability after 48 hrs by MTT assay; type: functional, cell-based
In short: (§3)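 BxPC-3 and Caco-2 cells exposed to compounds for 48 h. Viability read by MTT assay kit. IC50 calculated from dose-response.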

[8] = Half life in rat hepatic homogenates at 5 uM by HPLC method; type: ADME, tissue-based, Liver
In short: (§4)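 Compound at 5 µM final in rat plasma, 20% rat hepatic homogenate or 20% rat intestinal homogenate at 37 °C for 24 h. Homogenates made by homogenizing 0.3 g saline-washed tissue in 1 mL saline, spun 13,000 rpm 4 °C 5 min. Sampled at intervals, analysed by HPLC. t1/2 = 0.693/k.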

[9] = Stability of the compound in pH 6.8 phosphate buffer at 5 uM by HPLC method; type: physicochemical; conditions: pH 6.8, 5 µM
In short: (§5)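 Compound dissolved at 5 µM in phosphate buffer (pH 1.2, 6.8 or 7.4), held at 37 °C for 24 h. Aliquots taken at intervals and analysed by HPLC. t1/2 = 0.693/k from linear regression of pseudo-first-order kinetics.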

[10] = target: T1, Organic cation/carnitine transporter 2; assay: Ratio of drug transport assessed as OCTN2 transporter mediated drug uptake in human Caco2 cells at 1 to 800 uM in presence of Na+ to drug transport assessed as OCTN2 transporter mediated drug uptake in human Caco2 cells at 1 to 800 uM in presence of N-methyl-D-glucamine; type: ADME, cell-based; conditions: caco-2, 800 µM
[11] = Half life in rat plasma at 5 uM by HPLC method; type: ADME, cell-free; in short: as §4
[12] = Half life in pH 1.2 phosphate buffer at 5 uM by HPLC method; type: physicochemical; in short: as §5
[13] = target: T2, Organic cation/carnitine transporter 2 (Rattus norvegicus, UniProt O70594); assay: Ratio of drug transport assessed as OCTN2 transporter mediated effective permeability in rat duodenum at 76 uM in absence of L-carnitine to drug transport assessed as OCTN2 transporter mediated effective permeability in rat duodenum at 76 uM in presence of L-carnitine; type: ADME
T2 sequence (O70594 whole entry): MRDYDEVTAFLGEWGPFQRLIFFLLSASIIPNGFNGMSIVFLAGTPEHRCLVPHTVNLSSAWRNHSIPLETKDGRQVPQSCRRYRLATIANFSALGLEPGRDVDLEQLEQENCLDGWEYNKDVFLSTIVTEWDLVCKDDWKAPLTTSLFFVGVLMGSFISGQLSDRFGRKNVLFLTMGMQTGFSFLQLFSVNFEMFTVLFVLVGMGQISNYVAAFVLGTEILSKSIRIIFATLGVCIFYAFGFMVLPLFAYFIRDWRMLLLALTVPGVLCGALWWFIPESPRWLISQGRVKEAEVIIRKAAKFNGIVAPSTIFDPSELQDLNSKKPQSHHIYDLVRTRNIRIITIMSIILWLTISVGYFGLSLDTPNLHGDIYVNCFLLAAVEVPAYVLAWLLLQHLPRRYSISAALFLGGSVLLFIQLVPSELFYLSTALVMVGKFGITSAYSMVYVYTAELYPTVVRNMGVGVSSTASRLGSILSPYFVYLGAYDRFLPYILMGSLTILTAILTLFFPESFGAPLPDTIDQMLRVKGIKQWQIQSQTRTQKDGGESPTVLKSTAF

[14] = Oral bioavailability in Wistar rat at 50 mg/kg administered as single dose in presence of L-carnitine by UPLC-MS/MS method; type: ADME, organism-based; conditions: in vivo, with L-carnitine
In short: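 Rats dosed orally with prodrug at a gemcitabine-equivalent dose of 50 mg/kg, co-administered with 40 mM L-carnitine. Serial blood at 5 min–24 h into THU-pretreated heparinized tubes. Plasma measured by UPLC-MS/MS. Absolute bioavailability calculated against iv gemcitabine at 7.5 mg/kg.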

[15] = Half life in rat intestinal homogenates at 5 uM by HPLC method; type: ADME, tissue-based, Intestine; in short: as §4
[16] = target: T2, Organic cation/carnitine transporter 2; assay: Ratio of drug transport assessed as OCTN2 transporter mediated effective permeability in rat jejunum at 76 uM in absence of L-carnitine to drug transport assessed as OCTN2 transporter mediated effective permeability in rat jejunum at 76 uM in presence of L-carnitine; type: ADME
[17] = target: T1, Organic cation/carnitine transporter 2; assay: Drug transport assessed as OCTN2 transporter mediated cell permeability in human Caco2 cells across apical to basolateral side at 25 uM after 15 to 120 mins by UPLC-MS/MS method relative to gemcitabine; type: ADME, cell-based; conditions: caco-2, 25 µM; in short: as §2
OCTN2 = assay: Ratio of drug transport in OCTN2 (unknown origin) expressing HEK293 cells assessed as transporter-mediated drug uptake at 25 uM to drug uptake in HEK293 cells at 25 uM; type: ADME, cell-based; conditions: human, HEK293 cells expressing OCTN2, against HEK293 cells
In short: (§6)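 OCTN2-transfected HEK293 cells and mock HEK293 cells incubated with 25 µM compound at 37 °C for 15 min, then cellular uptake measured; n = 2.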

[18] = Drug level in Wistar rat portal blood at 50 mg/kg administered as single dose at 2 hrs by UPLC-MS/MS method; type: ADME, organism-based; conditions: read-out: Drug uptake
In short: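 Rats given single oral dose equivalent to 50 mg/kg gemcitabine. Portal vein and systemic plasma sampled at 2 h. Prodrug and gemcitabine measured by UPLC-MS/MS.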

[19] = Oral bioavailability in Wistar rat at 50 mg/kg administered as single dose by UPLC-MS/MS method; type: ADME, organism-based; conditions: in vivo; in short: as §1
[20] = Half life in pH 7.4 phosphate buffer at 5 uM by HPLC method; type: physicochemical; in short: as §5
[21] = Half life in pH 6.8 phosphate buffer at 5 uM by HPLC method; type: physicochemical; in short: as §5
[22] = Cmax in Wistar rat at 50 mg/kg, po administered as single dose by UPLC-MS/MS method; type: ADME, organism-based; design: dose 50 mg/kg, route oral; conditions: in vivo; in short: as §1
[23] = Tmax in Wistar rat at 7.5 mg/kg, iv administered as single dose by UPLC-MS/MS method; type: ADME, organism-based; conditions: in vivo; in short: as §1
Rattus norvegicus [24] = assay: AUC (0 to 24 hrs) in Wistar rat at 7.5 mg/kg, iv administered as single dose by UPLC-MS/MS method; type: ADME, organism-based; design: dose 7.5 mg/kg, time < 24 hr, route intravenous; conditions: in vivo; in short: as §1
[25] = Drug uptake in HEK293 cells at 25 uM after 15 mins by UPLC-MS/MS method; type: ADME, cell-based; conditions: human, hek293, 0.25 h; in short: as §6
BXPC-3 [26] = assay: Cytotoxicity against human BxPC3 cells assessed as decrease in cell viability at 0.1 to 200 uM after 48 hrs by MTT assay; type: functional, cell-based; in short: as §3
[27] = Terminal half-life in Wistar rat at 7.5 mg/kg, iv administered as single dose by UPLC-MS/MS method; type: ADME, organism-based; conditions: in vivo, read-out: beta t1/2 (converted); in short: as §1
[28] = Cmax in Wistar rat at 7.5 mg/kg, iv administered as single dose by UPLC-MS/MS method; type: ADME, organism-based; design: dose 7.5 mg/kg, route intravenous; conditions: in vivo; in short: as §1

C[N+](C)(C)CC(CC(=O)[O-])OC(=O)CCCCCCCCC(=O)Nc1ccn([C@@H]2O[C@H](CO)[C@@H](O)C2(F)F)c(=O)n1 (some centres not stated)
Vmax [1]: 0.3884 nmol/mg
Ratio [2]: 2.2 to 3.7
half-life [3]: 5.4 h
Ratio [4]: 1.6 to 3.6
Tmax [5]: 1.8 h
AUC (Rattus norvegicus [6]): 15900 ng·h/mL
Activity (BXPC-3 [7]): Dose-dependent effect

C[N+](C)(C)CC(CC(=O)[O-])OC(=O)CCC(=O)Nc1ccn([C@@H]2O[C@H](CO)[C@@H](O)C2(F)F)c(=O)n1 (some centres not stated)
half-life at 5 µM [8]: 15.5 h
Stability [9]: Stable
Ratio [10]: 2 to 10
half-life at 5 µM [11]: 3.7 h
half-life at 5 µM [12]: 5.5 h
Vmax [1]: 0.2013 nmol/mg
Ratio [13]: 25
Ratio [2]: 2.2 to 3.7
half-life [3]: 6.2 h
Ratio [4]: 1.6 to 3.6
Tmax [5]: 1 h
bioavailability [14]: 6%
half-life at 5 µM [15]: 50.9 h
AUC (Rattus norvegicus [6]): 14900 ng·h/mL
Ratio [16]: 25
fold change (FC) [17]: 5 to 15
uptake ratio at 25 µM (OCTN2): 3 to 8
concentration at 2 h [18]: 2460 ng/mL
Activity (BXPC-3 [7]): Dose-dependent effect
bioavailability [19]: 12%
half-life at 5 µM [20]: 28.4 h

CCCC(=O)Nc1ccn([C@@H]2O[C@H](CO)[C@@H](O)C2(F)F)c(=O)n1
half-life at 5 µM [8]: 32.7 h
half-life at 5 µM [11]: 1.7 h
half-life at 5 µM [12]: 1 h
half-life [3]: 4.3 h
half-life at 5 µM [21]: 45.9 h
Tmax [5]: 1.9 h
half-life at 5 µM [15]: 116 h
AUC (Rattus norvegicus [6]): 9030 ng·h/mL
half-life at 5 µM [20]: 10.3 h

Nc1ccn([C@@H]2O[C@H](CO)[C@@H](O)C2(F)F)c(=O)n1 [GEMCITABINE]
Cmax [22]: 1320 ng/mL
Tmax [23]: 0.5 h
half-life [3]: 2.3 h
Tmax [5]: 1.7 h
AUC (Rattus norvegicus [24]): 26700 ng·h/mL
AUC (Rattus norvegicus [6]): 5620 ng·h/mL
concentration at 2 h [18]: 199 ng/mL
Drug uptake [25]: Not Active
bioavailability [19]: 3.2%
Activity (BXPC-3 [26]): Active
half-life [27]: 4.4 h
Cmax [28]: 7100 ng/mL

C[N+](C)(C)CC(CC(=O)[O-])OC(=O)CCCCCCC(=O)Nc1ccn([C@@H]2O[C@H](CO)[C@@H](O)C2(F)F)c(=O)n1 (some centres not stated)
Vmax [1]: 0.4344 nmol/mg
Ratio [2]: 2.2 to 3.7
half-life [3]: 2.3 h
Ratio [4]: 1.6 to 3.6
Tmax [5]: 1.2 h
AUC (Rattus norvegicus [6]): 11100 ng·h/mL
fold change (FC) [17]: 5 to 15
Activity (BXPC-3 [7]): Dose-dependent effect
